Laboratory results: ChEMBL document CHEMBL4680175, “Sulfonamide-based ring-fused analogues for CAN508 as novel carbonic anhydrase inhibitors endowed with antitumor activity: Design, synthesis, and in vitro biological evaluation” (Eur J Med Chem, 2020)
The source made the active and inactive calls. No cut-off for these calls is given here.

How the values were obtained:
[1] = biological target: Carbonic anhydrase 1 (Homo sapiens, UniProt P00915); assay: Inhibition of recombinant human carbonic anhydrase 1 preincubated with enzyme for 15 mins by phenol red dye based stopped flow CO2 hydrase assay
Carbonic anhydrase 1, sequence (P00915 whole entry): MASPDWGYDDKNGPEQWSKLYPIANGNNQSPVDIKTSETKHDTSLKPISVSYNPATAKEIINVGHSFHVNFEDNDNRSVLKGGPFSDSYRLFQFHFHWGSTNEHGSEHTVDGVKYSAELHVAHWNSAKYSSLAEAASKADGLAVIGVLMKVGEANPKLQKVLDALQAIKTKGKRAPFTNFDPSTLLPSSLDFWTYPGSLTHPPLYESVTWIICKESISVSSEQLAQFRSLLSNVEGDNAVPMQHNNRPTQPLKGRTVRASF

[2] = biological target: Carbonic anhydrase 2 (Homo sapiens, UniProt P00918); assay: Inhibition of recombinant human carbonic anhydrase 2 preincubated with enzyme for 15 mins by phenol red dye based stopped flow CO2 hydrase assay
[3] = biological target: Carbonic anhydrase 9 (Homo sapiens, UniProt Q16790); assay: Inhibition of recombinant human carbonic anhydrase 9 preincubated with enzyme for 15 mins by phenol red dye based stopped flow CO2 hydrase assay
[4] = biological target: Carbonic anhydrase 12 (Homo sapiens, UniProt O43570); assay: Inhibition of recombinant human carbonic anhydrase 12 preincubated with enzyme for 15 mins by phenol red dye based stopped flow CO2 hydrase assay
Carbonic anhydrase 12, sequence (O43570 whole entry): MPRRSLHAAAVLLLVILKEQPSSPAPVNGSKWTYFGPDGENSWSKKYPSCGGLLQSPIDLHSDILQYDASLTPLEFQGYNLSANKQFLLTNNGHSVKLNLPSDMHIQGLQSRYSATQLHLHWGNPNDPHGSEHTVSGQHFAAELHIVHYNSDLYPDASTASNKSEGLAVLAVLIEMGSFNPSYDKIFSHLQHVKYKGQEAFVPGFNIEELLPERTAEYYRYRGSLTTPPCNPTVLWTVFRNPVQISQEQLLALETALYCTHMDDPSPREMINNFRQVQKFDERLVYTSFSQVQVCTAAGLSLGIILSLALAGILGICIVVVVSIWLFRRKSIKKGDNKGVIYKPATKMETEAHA

[5] = biological target: Cyclin-dependent kinase 2/cyclin E1 (Homo sapiens, UniProt P24941); assay: Inhibition of CDK2/cyclin E (unknown origin) expressed in baculovirus infected Sf21 insect cells using histone H1 as substrate in presence of [gamma33P]ATP
[6] = biological target: CDK9/cyclin T1 (Homo sapiens, UniProt P50750); assay: Inhibition of human full-length N-terminal GST/His6-tagged CDK9 (1 to 372 residues)/His6-tagged Cyclin-T1 (1 to 726 residues) expressed in sf9 cells using (YSPTSPS)2KK peptide as substrate in presence of [gamma33P]ATP
CDK9/cyclin T1, sequence (O60563 whole entry, the tested form may be a part): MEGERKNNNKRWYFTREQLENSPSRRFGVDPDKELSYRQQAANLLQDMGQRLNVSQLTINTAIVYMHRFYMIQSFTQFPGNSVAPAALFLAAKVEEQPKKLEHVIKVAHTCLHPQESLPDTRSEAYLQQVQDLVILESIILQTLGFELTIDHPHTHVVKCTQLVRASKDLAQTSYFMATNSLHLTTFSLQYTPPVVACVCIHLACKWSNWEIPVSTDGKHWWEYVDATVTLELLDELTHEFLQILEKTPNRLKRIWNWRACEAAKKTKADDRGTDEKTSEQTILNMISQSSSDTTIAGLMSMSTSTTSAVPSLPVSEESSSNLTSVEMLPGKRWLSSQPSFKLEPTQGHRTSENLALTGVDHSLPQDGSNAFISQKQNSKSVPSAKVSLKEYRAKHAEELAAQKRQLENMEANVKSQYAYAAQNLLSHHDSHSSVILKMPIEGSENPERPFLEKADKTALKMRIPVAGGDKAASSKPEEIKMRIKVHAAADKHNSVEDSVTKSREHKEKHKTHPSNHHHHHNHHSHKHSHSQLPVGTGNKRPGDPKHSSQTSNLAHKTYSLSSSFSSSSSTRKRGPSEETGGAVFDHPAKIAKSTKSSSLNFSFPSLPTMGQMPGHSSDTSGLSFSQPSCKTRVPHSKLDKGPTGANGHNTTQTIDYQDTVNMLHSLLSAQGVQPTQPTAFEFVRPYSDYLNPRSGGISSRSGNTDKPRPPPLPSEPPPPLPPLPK
CDK9/cyclin T1, sequence (P50750 whole entry, the tested form may be a part): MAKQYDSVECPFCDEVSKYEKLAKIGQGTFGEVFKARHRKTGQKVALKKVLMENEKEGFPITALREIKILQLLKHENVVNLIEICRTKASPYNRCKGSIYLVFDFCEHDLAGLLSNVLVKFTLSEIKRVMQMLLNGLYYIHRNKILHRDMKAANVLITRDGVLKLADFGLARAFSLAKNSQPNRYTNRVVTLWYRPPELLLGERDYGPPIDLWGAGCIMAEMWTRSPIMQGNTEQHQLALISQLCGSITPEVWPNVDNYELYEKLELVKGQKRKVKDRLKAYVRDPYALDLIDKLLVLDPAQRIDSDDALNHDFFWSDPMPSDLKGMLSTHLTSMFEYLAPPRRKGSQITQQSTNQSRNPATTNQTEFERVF

[7] = system: CCRF-CEM; assay: Antitumor activity against human CCRF-CEM cells assessed as cell growth inhibition at 10 uM incubated for 48 hrs by sulforhodamine B assay; assay type: functional; settings: read-out: GI
In short: (§1)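 NCI Drug Evaluation Branch protocol: primary single-dose screen at 10 μM across a 57-line human cancer panel. Drug exposure is 48 h. Cell growth and viability are read by sulforhodamine B assay. Data are given as a mean graph of percent growth of treated cells and reported as percentage growth inhibition (GI%).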

[8] = system: K562; assay: Antitumor activity against human K562 cells assessed as cell growth inhibition at 10 uM incubated for 48 hrs by sulforhodamine B assay; assay type: functional; settings: read-out: GI; in short: as §1
[9] = system: MOLT-4; assay: Antitumor activity against human MOLT4 cells assessed as cell growth inhibition at 10 uM incubated for 48 hrs by sulforhodamine B assay; assay type: functional; settings: read-out: GI; in short: as §1
[10] = system: RPMI-8226; assay: Antitumor activity against human RPMI8226 cells assessed as cell growth inhibition at 10 uM incubated for 48 hrs by sulforhodamine B assay; assay type: functional; settings: read-out: GI; in short: as §1
[11] = system: HOP-62; assay: Antitumor activity against human HOP62 cells assessed as cell growth inhibition at 10 uM incubated for 48 hrs by sulforhodamine B assay; assay type: functional; settings: read-out: GI; in short: as §1
[12] = system: HOP-92; assay: Antitumor activity against human HOP92 cells assessed as cell growth inhibition at 10 uM incubated for 48 hrs by sulforhodamine B assay; assay type: functional; settings: read-out: GI; in short: as §1
[13] = system: NCI-H460; assay: Antitumor activity against human NCI-H460 cells assessed as cell growth inhibition at 10 uM incubated for 48 hrs by sulforhodamine B assay; assay type: functional; settings: read-out: GI; in short: as §1
[14] = system: NCI-H522; assay: Antitumor activity against human NCI-H522 cells assessed as cell growth inhibition at 10 uM incubated for 48 hrs by sulforhodamine B assay; assay type: functional; settings: read-out: GI; in short: as §1
[15] = system: HCT-116; assay: Antitumor activity against human HCT116 cells assessed as cell growth inhibition at 10 uM incubated for 48 hrs by sulforhodamine B assay; assay type: functional; settings: read-out: GI; in short: as §1
[16] = system: KM12; assay: Antitumor activity against human KM12 cells assessed as cell growth inhibition at 10 uM incubated for 48 hrs by sulforhodamine B assay; assay type: functional; settings: read-out: GI; in short: as §1
[17] = system: SF-268; assay: Antitumor activity against human SF268 cells assessed as cell growth inhibition at 10 uM incubated for 48 hrs by sulforhodamine B assay; assay type: functional; settings: read-out: GI; in short: as §1
[18] = system: SF-539; assay: Antitumor activity against human SF539 cells assessed as cell growth inhibition at 10 uM incubated for 48 hrs by sulforhodamine B assay; assay type: functional; settings: read-out: GI; in short: as §1
[19] = system: SNB-75; assay: Antitumor activity against human SNB-75 cells assessed as cell growth inhibition at 10 uM incubated for 48 hrs by sulforhodamine B assay; assay type: functional; settings: read-out: GI
In short: (§2)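 NCI one-dose screen: 57-cell-line panel exposed at 10 μM for 48 h, Drug Evaluation Branch protocol. Growth and viability read by sulforhodamine B; data given as percent growth inhibition from the mean-graph of percent growth of treated cells.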

[20] = system: U-251; assay: Antitumor activity against human U251 cells assessed as cell growth inhibition at 10 uM incubated for 48 hrs by sulforhodamine B assay; assay type: functional; settings: read-out: GI; in short: as §2
[21] = system: LOX IMVI; assay: Antitumor activity against human LOX IMVI cells assessed as cell growth inhibition at 10 uM incubated for 48 hrs by sulforhodamine B assay; assay type: functional; settings: read-out: GI; in short: as §1
[22] = system: Malme-3M; assay: Antitumor activity against human MALME-3M cells assessed as cell growth inhibition at 10 uM incubated for 48 hrs by sulforhodamine B assay; assay type: functional; settings: read-out: GI; in short: as §1
[23] = system: CAKI-1; assay: Antitumor activity against human CAKI-1 cells assessed as cell growth inhibition at 10 uM incubated for 48 hrs by sulforhodamine B assay; assay type: functional; settings: read-out: GI; in short: as §1
[24] = system: SK-MEL-2; assay: Antitumor activity against human SK-MEL-2 cells assessed as cell growth inhibition at 10 uM incubated for 48 hrs by sulforhodamine B assay; assay type: functional; settings: read-out: GI; in short: as §1
[25] = system: SK-MEL-5; assay: Antitumor activity against human SK-MEL-5 cells assessed as cell growth inhibition at 10 uM incubated for 48 hrs by sulforhodamine B assay; assay type: functional; settings: read-out: GI; in short: as §1
[26] = system: OVCAR-3; assay: Antitumor activity against human OVCAR-3 cells assessed as cell growth inhibition at 10 uM incubated for 48 hrs by sulforhodamine B assay; assay type: functional; settings: read-out: GI; in short: as §1
[27] = system: DU-145; assay: Antitumor activity against human DU-145 cells assessed as cell growth inhibition at 10 uM incubated for 48 hrs by sulforhodamine B assay; assay type: functional; settings: read-out: GI; in short: as §1
[28] = system: UO-31; assay: Antitumor activity against human UO-31 cells assessed as cell growth inhibition at 10 uM incubated for 48 hrs by sulforhodamine B assay; assay type: functional; settings: read-out: GI; in short: as §2
[29] = system: PC-3; assay: Antitumor activity against human PC-3 cells assessed as cell growth inhibition at 10 uM incubated for 48 hrs by sulforhodamine B assay; assay type: functional; settings: read-out: GI; in short: as §1
[30] = system: SN12C; assay: Antitumor activity against human SN12C cells assessed as cell growth inhibition at 10 uM incubated for 48 hrs by sulforhodamine B assay; assay type: functional; settings: read-out: GI; in short: as §1
[31] = system: MCF7; assay: Antitumor activity against human MCF7 cells assessed as cell growth inhibition at 10 uM incubated for 48 hrs by sulforhodamine B assay; assay type: functional; settings: read-out: GI; in short: as §1
[32] = system: MDA-MB-231; assay: Antitumor activity against human MDA-MB-231/ATCC cells assessed as cell growth inhibition at 10 uM incubated for 48 hrs by sulforhodamine B assay; assay type: functional; settings: read-out: GI; in short: as §1
[33] = system: Hs-578T; assay: Antitumor activity against human HS 578T cells assessed as cell growth inhibition at 10 uM incubated for 48 hrs by sulforhodamine B assay; assay type: functional; settings: read-out: GI; in short: as §1
[34] = system: BT-549; assay: Antitumor activity against human BT-549 cells assessed as cell growth inhibition at 10 uM incubated for 48 hrs by sulforhodamine B assay; assay type: functional; settings: read-out: GI; in short: as §1
[35] = system: T47D; assay: Antitumor activity against human T-47D cells assessed as cell growth inhibition at 10 uM incubated for 48 hrs by sulforhodamine B assay; assay type: functional; settings: read-out: GI; in short: as §2
[36] = system: MDA-MB-468; assay: Antitumor activity against human MDA-MB-468 cells assessed as cell growth inhibition at 10 uM incubated for 48 hrs by sulforhodamine B assay; assay type: functional; settings: read-out: GI; in short: as §1
[37] = system: NCI/ADR-RES; assay: Antitumor activity against human NCI/ADR-RES cells assessed as cell growth inhibition at 10 uM incubated for 48 hrs by sulforhodamine B assay; assay type: functional, cell-based; in short: as §1

SMILES | Ki [1] [nM] | Ki [2] [nM] | Ki [3] [nM] | Ki [4] [nM] | IC50 [5] [nM] | IC50 [6] [nM] | inhibition of growth at 10 µM [7] [%] | inhibition of growth at 10 µM [8] [%] | inhibition of growth at 10 µM [9] [%] | inhibition of growth at 10 µM [10] [%] | inhibition of growth at 10 µM [11] [%] | inhibition of growth at 10 µM [12] [%] | inhibition of growth at 10 µM [13] [%] | inhibition of growth at 10 µM [14] [%] | inhibition of growth at 10 µM [15] [%] | inhibition of growth at 10 µM [16] [%] | inhibition of growth at 10 µM [17] [%] | inhibition of growth at 10 µM [18] [%] | inhibition of growth at 10 µM [19] [%] | inhibition of growth at 10 µM [20] [%] | also measured
N#Cc1c(-c2ccc(Br)cc2)nc2c(/N=N/c3ccc(S(N)(=O)=O)cc3)c(N)nn2c1N | 4160 | 885 | 65.7 | 43.2 | > 12500 | > 12500 | 104 | 64 | 98 | 114 | 48 | 69 | 63 | 61 | 75 | 48 | 44 | 61 | 43 | 59 | inhibition of growth at 10 µM [21]: 71%; inhibition of growth at 10 µM [22]: 42%; inhibition of growth at 10 µM [23]: 47%; inhibition of growth at 10 µM [24]: 57%; inhibition of growth at 10 µM [25]: 54%; inhibition of growth at 10 µM [26]: 45%; inhibition of growth at 10 µM [27]: 67%; inhibition of growth at 10 µM [28]: 41%; inhibition of growth at 10 µM [29]: 62%; inhibition of growth at 10 µM [30]: 54%; inhibition of growth at 10 µM [31]: 68%; inhibition of growth at 10 µM [32]: 59%; inhibition of growth at 10 µM [33]: 55%; inhibition of growth at 10 µM [34]: 26%; inhibition of growth at 10 µM [35]: 68%; inhibition of growth at 10 µM [36]: 76%; Activity [37]: inactive
Nc1nn2cc(-c3ccc(Br)cc3)[nH]c2c1/N=N/c1ccc(S(N)(=O)=O)cc1 | 1590 | 49.3 | 44.9 | 52.8 | > 12500 | > 12500 | 45 | 38 | 42 | 55 | 37 | 29 | 62 | 55 | 62 | 39 | 42 | 42 | 64 | 38 | inhibition of growth at 10 µM [21]: 64%; inhibition of growth at 10 µM [22]: 64%; inhibition of growth at 10 µM [23]: 82%; inhibition of growth at 10 µM [24]: 53%; inhibition of growth at 10 µM [25]: 45%; inhibition of growth at 10 µM [26]: 27%; inhibition of growth at 10 µM [27]: 47%; inhibition of growth at 10 µM [28]: 74%; inhibition of growth at 10 µM [29]: 39%; inhibition of growth at 10 µM [30]: 58%; inhibition of growth at 10 µM [31]: 33%; inhibition of growth at 10 µM [32]: 43%; inhibition of growth at 10 µM [33]: 54%; inhibition of growth at 10 µM [34]: 25%; inhibition of growth at 10 µM [35]: 46%; inhibition of growth at 10 µM [36]: 51%; Activity [37]: inactive
Cc1ccc(-c2nc3c(/N=N/c4ccc(S(N)(=O)=O)cc4)c(N)nn3c(N)c2C#N)cc1 | 3530 | 638 | 44.3 | 48.8 | 11600 | > 12500 | 88 | 80 | 96 | 116 | 57 | 80 | 72 | 71 | 86 | 71 | 65 | 69 | 51 | 68 | inhibition of growth at 10 µM [21]: 78%; inhibition of growth at 10 µM [22]: 51%; inhibition of growth at 10 µM [23]: 59%; inhibition of growth at 10 µM [24]: 73%; inhibition of growth at 10 µM [25]: 152%; inhibition of growth at 10 µM [26]: 76%; inhibition of growth at 10 µM [27]: 65%; inhibition of growth at 10 µM [28]: 31%; inhibition of growth at 10 µM [29]: 68%; inhibition of growth at 10 µM [30]: 67%; inhibition of growth at 10 µM [31]: 72%; inhibition of growth at 10 µM [32]: 60%; inhibition of growth at 10 µM [33]: 61%; inhibition of growth at 10 µM [34]: 44%; inhibition of growth at 10 µM [35]: 66%; inhibition of growth at 10 µM [36]: 94%; Activity [37]: inactive
